# Assay results published in ChEMBL document CHEMBL3769387, “α-Glucosidase inhibition and antihyperglycemic activity of flavonoids from Ampelopsis grossedentata and the flavonoid derivatives” (Bioorg Med Chem, 2016).
# Calls of active or inactive are those of the source. The calls are words filed in the database; no cut-off is given here.
# Key:
# [1] = Inhibition of Saccharomyces cerevisiae alpha-glucosidase using p-nitrophenyl-alpha-D-glucopyranoside as substrate preincubated for 10 mins followed by substrate addition measured after 30 mins by microplate reader analysis
# Summary of the method: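 α-Glucosidase 0.1 U/mL and p-NPG 1.0 mM in 0.1 M potassium phosphate pH 6.7; samples in DMSO. Inhibitor preincubated with enzyme 10 min at 37 °C, substrate added, 30 min at 37 °C, stopped with 1 M Na2CO3; absorbance 405 nm with blank correction. Five concentrations, triplicate; IC50 as mean ± SEM of three independent experiments.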
# Mus musculus [2] = assay: Hypoglycemic effect in Kunming mouse model of STZ-induced diabetes assessed as reduction in fasting blood glucose level at 100 mg/kg, po measured at 9 hrs post dose by glucometry analysis relative to control; type: functional; parameters: scale not given: the % may be the effect or the level left
# Summary of the method: (§1)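 STZ-diabetic Kunming mice (single i.p. streptozotocin 100 mg/kg in citrate buffer pH 4.5, fasting; glucose checked day 7), fasted, dosed orally in 0.5 % CMC–Na with vehicle-only controls. Tail-vein glucometer readings at 0, 1.5, 3, 5, 7 and 9 h post-dose; percent change relative to vehicle group. n = 6; mean ± SEM, one-way ANOVA with post-hoc test.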
# Mus musculus [3] = assay: Hypoglycemic effect in Kunming mouse model of STZ-induced diabetes assessed as reduction in fasting blood glucose level at 50 mg/kg, po measured at 1.5 hrs post dose by glucometry analysis relative to control; type: functional; parameters: scale not given: the % may be the effect or the level left; summary of the method: as §1
# Mus musculus [4] = assay: Hypoglycemic effect in Kunming mouse model of STZ-induced diabetes assessed as reduction in fasting blood glucose level at 100 mg/kg, po measured at 3 hrs post dose by glucometry analysis relative to control; type: functional; parameters: scale not given: the % may be the effect or the level left; summary of the method: as §1
# Mus musculus [5] = assay: Hypoglycemic effect in Kunming mouse assessed as reduction in fasting blood glucose level at 25 to 100 mg/kg, po measured at 1.5 to 9 hrs post dose by glucometry analysis; type: functional, organism-based
# Summary of the method: (§2)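 Fasted normal Kunming mice (4–6 weeks) given single oral dose suspended in 0.5 % CMC–Na; control group received vehicle only. Tail-vein glucose measured by glucometer at 0, 1.5, 3, 5, 7 and 9 h after administration. Six mice per group; mean ± SEM, one-way ANOVA followed by Tukey's or Dunnett's test versus control.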
# Mus musculus [6] = assay: Hypoglycemic effect in Kunming mouse model of STZ-induced diabetes assessed as reduction in fasting blood glucose level at 50 mg/kg, po measured at 3 hrs post dose by glucometry analysis relative to control; type: functional; parameters: scale not given: the % may be the effect or the level left; summary of the method: as §1
# [7] = Competitive inhibition of Saccharomyces cerevisiae alpha-glucosidase using p-nitrophenyl-alpha-D-glucopyranoside as substrate by Lineweaver-Burk plot analysis
# Summary of the method: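 Enzyme kinetics run with rising concentrations of 4-nitrophenyl α-D-glucopyranoside and of inhibitor; mode of inhibition assigned from Lineweaver–Burk plots under Michaelis–Menten kinetics.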
# Mus musculus [8] = assay: Antihyperglycemic effect in Kunming mouse model of STZ-induced diabetes assessed as reduction in postprandial blood glucose level at 25 mg/kg, po administered 30 mins before sucrose challenge measured after 30 to 90 mins by oral sucrose tolerance test; type: functional, organism-based
# Summary of the method: (§3)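 Diabetes induced in Kunming mice (4–6 weeks) by single i.p. streptozotocin 100 mg/kg in citrate buffer pH 4.5 under fasting, glucose checked on day 7. Fasted mice dosed orally in 0.5 % CMC–Na (vehicle controls), then sucrose 3 g/kg orally after 30 min; tail-vein glucometer readings at 0–3.0 h post-load. n = 6; mean ± SEM, one-way ANOVA with post-hoc test.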
# Mus musculus [9] = assay: Antihyperglycemic effect in Kunming mouse assessed as reduction in postprandial blood glucose level at 25 mg/kg, po administered 30 mins before sucrose challenge measured after 30 to 90 mins by oral sucrose tolerance test; type: functional, organism-based
# Summary of the method: (§4)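 Male/female unspecified Kunming mice, 4–6 weeks old, fasted. Oral dosing suspended in 0.5 % CMC–Na (controls given vehicle alone); sucrose 3 g/kg orally 30 min later. Six mice per group; mean ± SEM, one-way ANOVA with Tukey's or Dunnett's test.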
# Mus musculus [10] = assay: Antihyperglycemic effect in Kunming mouse assessed as reduction in postprandial blood glucose level at 50 and 100 mg/kg, po administered 30 mins before sucrose challenge measured after 30 to 90 mins by oral sucrose tolerance test; type: functional, organism-based; summary of the method: as §4
# Mus musculus [11] = assay: Hypoglycemic effect in Kunming mouse model of STZ-induced diabetes assessed as reduction in fasting blood glucose level at 100 mg/kg, po measured at 7 hrs post dose by glucometry analysis relative to control; type: functional; parameters: scale not given: the % may be the effect or the level left; summary of the method: as §1
# Mus musculus [12] = assay: Hypoglycemic effect in Kunming mouse model of STZ-induced diabetes assessed as reduction in fasting blood glucose level at 100 mg/kg, po measured at 5 hrs post dose by glucometry analysis relative to control; type: functional; parameters: scale not given: the % may be the effect or the level left; summary of the method: as §1
# Mus musculus [13] = assay: Antihyperglycemic effect in Kunming mouse model of STZ-induced diabetes assessed as reduction in postprandial blood glucose level at 50 and 100 mg/kg, po administered 30 mins before sucrose challenge measured after 30 to 90 mins by oral sucrose tolerance test; type: functional, organism-based; summary of the method: as §3
# Mus musculus [14] = assay: Hypoglycemic effect in Kunming mouse model of STZ-induced diabetes assessed as reduction in fasting blood glucose level at 50 mg/kg, po measured at 7 hrs post dose by glucometry analysis relative to control; type: functional; parameters: scale not given: the % may be the effect or the level left; summary of the method: as §1
# Mus musculus [15] = assay: Hypoglycemic effect in Kunming mouse model of STZ-induced diabetes assessed as reduction in fasting blood glucose level at 100 mg/kg, po measured at 1.5 hrs post dose by glucometry analysis relative to control; type: functional; parameters: scale not given: the % may be the effect or the level left; summary of the method: as §1
# Mus musculus [16] = assay: Hypoglycemic effect in Kunming mouse model of STZ-induced diabetes assessed as reduction in fasting blood glucose level at 50 mg/kg, po measured at 9 hrs post dose by glucometry analysis relative to control; type: functional; parameters: scale not given: the % may be the effect or the level left; summary of the method: as §1
# Mus musculus [17] = assay: Hypoglycemic effect in Kunming mouse model of STZ-induced diabetes assessed as reduction in fasting blood glucose level at 50 mg/kg, po measured at 5 hrs post dose by glucometry analysis relative to control; type: functional; parameters: scale not given: the % may be the effect or the level left; summary of the method: as §1
# Mus musculus [18] = assay: Hypoglycemic effect in Kunming mouse model of STZ-induced diabetes assessed as reduction in fasting blood glucose level at 10 mg/kg, po measured at 1.5 to 9 hrs post dose by glucometry analysis; type: functional, organism-based; summary of the method: as §1
# Mus musculus [19] = assay: Hypoglycemic effect in Kunming mouse assessed as reduction in fasting blood glucose level at 10 mg/kg, po measured at 1.5 to 9 hrs post dose by glucometry analysis; type: functional, organism-based; summary of the method: as §2
compound,measurement,setting,value
O=c1c(O)c(-c2cc(O)c(O)c(O)c2)oc2cc(O)cc(O)c12 [MYRICETIN],IC50,[1],319 µM
O=C1c2c(O)cc(O)cc2O[C@H](c2cc(O)c(O)c(O)c2)[C@H]1O [AMPELOPSIN],IC50,[1],634 µM
O=c1c(O)c(-c2cc(O)c(OCCN(CCO)c3ccccc3)c(O)c2)oc2cc(O)cc(O)c12,IC50,[1],41.1 µM
Cc1ccc(S(=O)(=O)N(CCO)CCOc2c(O)cc(-c3oc4cc(O)cc(O)c4c(=O)c3O)cc2O)cc1,Activity,Mus musculus [2],67.3%
same,Activity,Mus musculus [3],27.8%
same,Activity,Mus musculus [4],45.1%
same,Activity,Mus musculus [5],inactive
same,Activity,Mus musculus [6],35.9%
same,Ki,[7],10.3 µM
same,Activity,Mus musculus [8],inactive
same,Activity,Mus musculus [9],inactive
same,Activity,Mus musculus [10],Active
same,Activity,Mus musculus [11],65.4%
same,Activity,Mus musculus [12],60%
same,Activity,Mus musculus [13],Active
same,Activity,Mus musculus [14],59.6%
same,IC50,[1],9.3 µM
same,Activity,Mus musculus [15],37%
same,Activity,Mus musculus [16],61.5%
same,Activity,Mus musculus [17],47.3%
O=c1c(O)c(-c2cc(O)c(OCCO)c(O)c2)oc2cc(O)cc(O)c12,IC50,[1],84.5 µM
O=c1c(O)c(-c2cc(O)c(OCCOCCO)c(O)c2)oc2cc(O)cc(O)c12,IC50,[1],43.8 µM
O=c1c(O)c(-c2cc(O)c(OCCOCCOCCO)c(O)c2)oc2cc(O)cc(O)c12,IC50,[1],233 µM
C[C@@H]1O[C@@H](Oc2c(-c3cc(O)c(O)c(O)c3)oc3cc(O)cc(O)c3c2=O)[C@H](O)[C@H](O)[C@H]1O,IC50,[1],838 µM
O=c1c(O)c(-c2cc(O)c(OCCOCCOCCOCCO)c(O)c2)oc2cc(O)cc(O)c12,IC50,[1],463 µM
COc1ccc(Cl)cc1C(=O)NCCc1ccc(S(=O)(=O)NC(=O)NC2CCCCC2)cc1,Activity,Mus musculus [18],Active
same,Activity,Mus musculus [19],Active
C[C@@H]1O[C@@H](O[C@@H]2[C@@H](O)[C@H](O)[C@H](O[C@H]3[C@H](O)[C@@H](O)C(O)O[C@@H]3CO)O[C@H]2CO)[C@@H](O)[C@H](O)[C@H]1N[C@H]1C=C(CO)[C@@H](O)[C@H](O)[C@H]1O (stereo partly drawn),IC50,[1],720 µM
